In ChEMBL document CHEMBL1142744 (Bioorg Med Chem Lett, 2005):

Columns and labels:
[1] = target: Neuronal acetylcholine receptor; alpha4/beta2 (Rattus norvegicus, UniProt P09483+P12390); assay: In vitro binding affinity towards rat Nicotinic acetylcholine receptor alpha4-beta2 using 0.5 nM [3H]epibatidine; type: protein-complex assay
Procedure, shortened: (§1)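 Stably transfected cell lines, each expressing one rat nAChR subtype (α4β2 or α4β4), were used. Ki was derived from the radioligand Kd for each subtype.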

[2] = target: Neuronal acetylcholine receptor; alpha2/beta2 (Rattus norvegicus, UniProt P12389+P12390); assay: In vitro binding affinity towards rat Nicotinic acetylcholine receptor alpha2-beta2 using 0.5 nM [3H]epibatidine; type: protein-complex assay
Chain of Neuronal acetylcholine receptor; alpha2/beta2 (P12389 whole entry): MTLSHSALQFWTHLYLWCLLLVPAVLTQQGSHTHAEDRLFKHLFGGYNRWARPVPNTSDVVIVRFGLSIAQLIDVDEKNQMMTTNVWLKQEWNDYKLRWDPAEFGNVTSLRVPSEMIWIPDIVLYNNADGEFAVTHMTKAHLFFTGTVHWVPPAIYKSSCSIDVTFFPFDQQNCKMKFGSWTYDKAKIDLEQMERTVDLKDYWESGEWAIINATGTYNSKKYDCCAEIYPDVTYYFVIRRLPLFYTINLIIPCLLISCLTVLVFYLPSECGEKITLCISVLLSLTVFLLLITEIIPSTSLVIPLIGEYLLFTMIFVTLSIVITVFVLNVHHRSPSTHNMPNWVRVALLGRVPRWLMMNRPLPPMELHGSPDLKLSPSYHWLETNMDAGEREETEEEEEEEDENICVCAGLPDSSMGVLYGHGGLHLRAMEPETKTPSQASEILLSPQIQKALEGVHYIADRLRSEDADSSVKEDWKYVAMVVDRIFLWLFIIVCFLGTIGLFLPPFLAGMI
Chain of Neuronal acetylcholine receptor; alpha2/beta2 (P12390 whole entry): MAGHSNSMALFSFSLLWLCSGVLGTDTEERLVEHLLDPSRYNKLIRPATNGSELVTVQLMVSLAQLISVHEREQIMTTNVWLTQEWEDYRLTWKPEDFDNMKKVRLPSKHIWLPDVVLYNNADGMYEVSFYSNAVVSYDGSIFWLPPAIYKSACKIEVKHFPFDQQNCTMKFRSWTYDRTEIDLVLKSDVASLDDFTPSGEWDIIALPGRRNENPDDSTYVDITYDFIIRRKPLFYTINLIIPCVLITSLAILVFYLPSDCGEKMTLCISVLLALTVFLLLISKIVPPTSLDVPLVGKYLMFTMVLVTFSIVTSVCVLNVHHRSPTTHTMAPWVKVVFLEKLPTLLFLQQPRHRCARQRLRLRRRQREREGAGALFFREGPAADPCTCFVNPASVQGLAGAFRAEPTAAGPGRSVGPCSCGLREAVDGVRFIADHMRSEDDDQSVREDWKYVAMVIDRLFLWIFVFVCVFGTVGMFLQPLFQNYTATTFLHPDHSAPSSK

[3] = target: Neuronal acetylcholine receptor; alpha2/beta4 (Rattus norvegicus, UniProt P12389+P12392); assay: In vitro binding affinity towards rat Nicotinic acetylcholine receptor alpha2-beta4 using 0.5 nM [3H]epibatidine; type: protein-complex assay
Chain of Neuronal acetylcholine receptor; alpha2/beta4 (P12389 whole entry): as the sequence (P12389 whole entry) above
Chain of Neuronal acetylcholine receptor; alpha2/beta4 (P12392 whole entry): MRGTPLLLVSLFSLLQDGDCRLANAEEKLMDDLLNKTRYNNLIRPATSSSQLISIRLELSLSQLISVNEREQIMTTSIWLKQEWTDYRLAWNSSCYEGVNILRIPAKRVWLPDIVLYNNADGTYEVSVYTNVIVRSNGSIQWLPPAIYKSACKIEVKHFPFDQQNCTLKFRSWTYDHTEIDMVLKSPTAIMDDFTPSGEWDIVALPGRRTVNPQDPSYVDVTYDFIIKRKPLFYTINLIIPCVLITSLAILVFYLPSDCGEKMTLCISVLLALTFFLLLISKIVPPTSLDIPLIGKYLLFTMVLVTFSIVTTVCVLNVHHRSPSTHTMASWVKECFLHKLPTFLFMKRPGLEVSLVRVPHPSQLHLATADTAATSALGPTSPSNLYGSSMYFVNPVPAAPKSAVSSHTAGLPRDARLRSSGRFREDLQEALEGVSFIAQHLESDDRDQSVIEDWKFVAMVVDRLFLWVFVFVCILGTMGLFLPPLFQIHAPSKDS

[4] = target: Neuronal acetylcholine receptor; alpha4/beta4 (Rattus norvegicus, UniProt P09483+P12392); assay: In vitro binding affinity towards rat Nicotinic acetylcholine receptor alpha4-beta4 using 0.5 nM [3H]epibatidine; type: protein-complex assay; procedure, shortened: as §1
Chain of Neuronal acetylcholine receptor; alpha4/beta4 (P09483 whole entry): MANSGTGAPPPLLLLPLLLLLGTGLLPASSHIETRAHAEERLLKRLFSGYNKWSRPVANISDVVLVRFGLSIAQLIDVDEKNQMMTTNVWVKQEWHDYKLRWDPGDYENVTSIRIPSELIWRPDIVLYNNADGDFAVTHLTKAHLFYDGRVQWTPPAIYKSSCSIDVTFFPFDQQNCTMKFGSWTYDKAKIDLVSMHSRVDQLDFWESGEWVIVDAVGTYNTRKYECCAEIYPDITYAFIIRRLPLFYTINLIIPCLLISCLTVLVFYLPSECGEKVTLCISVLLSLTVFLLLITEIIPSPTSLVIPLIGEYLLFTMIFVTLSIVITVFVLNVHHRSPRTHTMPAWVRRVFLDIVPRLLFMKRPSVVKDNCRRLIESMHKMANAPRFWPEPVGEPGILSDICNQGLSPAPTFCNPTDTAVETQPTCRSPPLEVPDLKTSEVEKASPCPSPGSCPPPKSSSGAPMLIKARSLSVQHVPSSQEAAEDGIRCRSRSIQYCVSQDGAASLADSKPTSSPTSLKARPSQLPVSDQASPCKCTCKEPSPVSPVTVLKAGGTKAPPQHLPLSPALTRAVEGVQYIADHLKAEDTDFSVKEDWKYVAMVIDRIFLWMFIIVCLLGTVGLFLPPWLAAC
Chain of Neuronal acetylcholine receptor; alpha4/beta4 (P12392 whole entry): as the sequence (P12392 whole entry) above

[5] = target: Neuronal acetylcholine receptor; alpha3/beta4 (Rattus norvegicus) (UniProt P04757+P12392); assay: Agonistic activity as [86Rb+] efflux from KXalpha-3-beta-4R2 cells expressing rat Nicotinic acetylcholine receptor at 100 uM; type: functional
Procedure, shortened: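 KXα3β4R2 cells stably expressing functional rat α3β4 receptors were used. Agonism was read as stimulated 86Rb+ efflux in the presence of compound at 100 µM.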

[6] = target: Neuronal acetylcholine receptor; alpha3/beta4 (Rattus norvegicus, UniProt P04757+P12392); assay: In vitro binding affinity towards rat Nicotinic acetylcholine receptor alpha3-beta4 using 0.5 nM [3H]epibatidine; type: protein-complex assay
Chain of Neuronal acetylcholine receptor; alpha3/beta4 (P04757 whole entry): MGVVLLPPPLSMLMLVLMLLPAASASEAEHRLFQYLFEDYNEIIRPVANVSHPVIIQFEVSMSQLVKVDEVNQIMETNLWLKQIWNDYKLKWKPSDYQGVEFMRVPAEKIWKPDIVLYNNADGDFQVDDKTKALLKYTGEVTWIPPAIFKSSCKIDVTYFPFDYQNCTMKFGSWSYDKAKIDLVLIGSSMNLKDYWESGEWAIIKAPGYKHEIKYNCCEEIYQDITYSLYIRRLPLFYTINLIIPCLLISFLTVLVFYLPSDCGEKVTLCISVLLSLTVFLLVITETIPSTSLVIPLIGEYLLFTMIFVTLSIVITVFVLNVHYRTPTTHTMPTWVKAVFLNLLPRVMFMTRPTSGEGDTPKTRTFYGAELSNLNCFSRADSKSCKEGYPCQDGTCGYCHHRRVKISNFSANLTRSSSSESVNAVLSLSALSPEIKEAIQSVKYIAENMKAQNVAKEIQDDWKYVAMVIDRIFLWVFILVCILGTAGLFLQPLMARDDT
Chain of Neuronal acetylcholine receptor; alpha3/beta4 (P12392 whole entry): as the sequence (P12392 whole entry) above

[7] = target: Neuronal acetylcholine receptor; alpha3/beta2 (Rattus norvegicus, UniProt P04757+P12390); assay: In vitro binding affinity towards rat Nicotinic acetylcholine receptor alpha3-beta2 using 0.5 nM [3H]epibatidine; type: protein-complex assay
Chain of Neuronal acetylcholine receptor; alpha3/beta2 (P04757 whole entry): as the sequence (P04757 whole entry) above
Chain of Neuronal acetylcholine receptor; alpha3/beta2 (P12390 whole entry): as the sequence (P12390 whole entry) above

Chain of Neuronal acetylcholine receptor; alpha4/beta2 (P09483 whole entry): as the sequence (P09483 whole entry) above
Chain of Neuronal acetylcholine receptor; alpha4/beta2 (P12390 whole entry): as the sequence (P12390 whole entry) above

Structure (SMILES)	Ki [1] [nM]	Ki [2] [nM]	Ki [3] [nM]	Ki [4] [nM]	Stimulation [5] [%]	Ki [6] [nM]	Ki [7] [nM]
CN1C2CCC1C(c1cnc(Cl)c(-c3ccccc3)c1)C2 (stereo unspecified)	0.032	0.053	0.24	1.57	3.9	15.4	0.158
Fc1ncc(C2CC3CCC2N3)cc1-c1ccccc1 (stereo unspecified)	0.733	0.643	16.6	26	0.4	947	3.54
CN1CCC[C@H]1c1cccnc1					100		
Clc1ncc(C2CC3CCC2N3)cc1-c1ccccc1 (stereo unspecified)	0.039	0.037	0.47	1.15	6.1	24	0.122
Cc1ccc(-c2cc(C3CC4CCC3N4)cnc2F)cc1 (stereo unspecified)	0.028	0.035	0.541	1.22	1	29	0.078
Clc1ccc(C2CC3CCC2N3)cn1 (racemic)					112		
Fc1ncc(C2CC3CCC2N3)cc1-c1ccc(Cl)cc1 (stereo unspecified)	0.062	0.064	4.12	3.99	3.2	256	0.339
Fc1ncc(C2CC3CCC2N3)cc1-c1ccc(Cl)c(Cl)c1 (stereo unspecified)	0.28	0.245	6.99	7.36	2.7	334	2.31
Cc1cccc(-c2cc(C3CC4CCC3N4)cnc2F)c1 (stereo unspecified)	0.898	1.11	31.3	36.7	0.1	2400	9.27
N#Cc1ccc(-c2cc(C3CC4CCC3N4)cnc2F)cc1 (stereo unspecified)	0.039	0.066	3.67	3.6	36.8	289	0.351
Cc1ccc(-c2cc(C3CC4CCC3N4)cnc2Cl)cc1 (stereo unspecified)	0.058	0.044	5.26	4.75	3.8	429	0.171
Fc1ccc(-c2cc(C3CC4CCC3N4)cnc2F)cc1 (stereo unspecified)	0.078	0.079	6.12	6.42	3.6	405	0.504
COc1ccc(-c2cc(C3CC4CCC3N4)cnc2Cl)cc1 (stereo unspecified)	0.034	0.04	0.862	1.57	3.1	54.5	0.1
Cc1cc(-c2cc(C3CC4CCC3N4)cnc2F)ccc1F (stereo unspecified)	1.26	1.54	60.1	67.6	0.7	2940	8.84
